Screens deposited in PubChem by several laboratories.
T cell HTS: T cell immune modulators affecting CD8 T cell-vesicle binding. 330,000 tested, 0.068% active. response (vesicle binding), % at 7 µM. 2C CD8+ T cell-vesicle binding, flow cytometry; hits give low values. AID 2052;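 active = response, share of CD8 T cells binding vesicles, and their 90th percentile fluorescence all below set limits, cut at about 80% in these data, passing the limit was not always enough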;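 also: values below 100% mean blocked vesicle binding to the CD8+ T cells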
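Material: 2C TCR transgenic mouse naive CD8+ T cells, MACS-purified. Also added: QL9-charged Drosophila Ld/ICAM-1/B7-1 vesicles. Timing: binding 1.5 h at 37 °C. Measured by: high-throughput flow cytometry with anti-B7-1 and anti-CD8 staining. Read-out: percent CD8+ FL2 mean versus row control. Controls: Unloaded micro-vesicles (low), QL9 vesicles with 0.7% DMSO (high).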
CR mimetic SO: yeast age-related superoxide inhibition as caloric restriction mimetic | S. cerevisiae aged cells, superoxide DHE fluorescence; hits give low values | superoxide response (% of plate mean), % at 10 µM | 330,000 tested, 0.18% active | AID 2690;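 active = superoxide response under a set limit, about three screen SD below normal, cut at about 65% in these data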;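 also: yeast aged for seven days with compound at 30 °C before DHE staining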
V-ATPase pH: yeast V-ATPase proton transport regulation by pHLuorin | S. cerevisiae, pHLuorin cytosolic pH fluorescence | response, % at 10 µM | 350,000 tested, 0.37% active; in the data active = response mostly above about 7.3%, no sharp cut-off; inactive = mostly below about 5.4%; also: actives read high
Rce1 inhib: inhibitors of yeast Ras-converting enzyme; Q03530; yeast membranes, quenched prenylated peptide cleavage fluorescence; calls only; 290,000 tested, 0.27% active; AID 2563;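 active = fall in fluorescence gain of 50% or more versus controls, with final raw signal at or below 3038400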
Target sequence (Q03530 whole entry, looked up): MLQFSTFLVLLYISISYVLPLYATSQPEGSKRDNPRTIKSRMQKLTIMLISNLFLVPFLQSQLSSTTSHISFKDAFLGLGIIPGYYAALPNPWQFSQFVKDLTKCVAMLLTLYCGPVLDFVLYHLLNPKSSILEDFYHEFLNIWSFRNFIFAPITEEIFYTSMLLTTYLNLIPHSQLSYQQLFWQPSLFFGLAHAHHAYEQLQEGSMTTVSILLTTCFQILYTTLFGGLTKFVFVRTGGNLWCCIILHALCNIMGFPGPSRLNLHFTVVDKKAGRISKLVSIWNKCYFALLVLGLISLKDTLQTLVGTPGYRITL
KLK7 zymogen act: proKLK7 (human) activation, primary screen; P49862; 370,000 tested, 0.9% active; purified proKLK7, EDANS-DABCYL substrate fluorescence; 100% is mature enzyme control, 0% vehicle; activation, % at 7 µM;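 active = activation above the mean of all tested compounds plus 3 SD, computed per campaign excluding outliers beyond control limits, cut at about 13% in these data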
Target sequence (P49862 whole entry, looked up): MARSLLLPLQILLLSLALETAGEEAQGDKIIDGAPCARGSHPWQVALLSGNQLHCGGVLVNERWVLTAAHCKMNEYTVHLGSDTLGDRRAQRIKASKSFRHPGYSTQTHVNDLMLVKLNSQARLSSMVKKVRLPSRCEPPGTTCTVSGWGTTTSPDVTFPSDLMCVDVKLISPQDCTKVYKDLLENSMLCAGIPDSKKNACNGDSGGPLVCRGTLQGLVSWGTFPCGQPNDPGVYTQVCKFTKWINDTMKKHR
MIN6 prolif: MIN6 beta-cell proliferation induction | 330,000 tested, 0.29% active | proliferation, % at 10 µM | AID 2380 | MIN6 cells proliferation, ATPlite luminescence, 48 h; cells starved in 0.2% serum; 100% = growth in 10% serum;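 active = compounds whose signal lies at least 3.5 SD above the mean of all wells on their plate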
V-ATPase pH SP: yeast V-ATPase proton transport regulation. shares compounds with V-ATPase pH. AID 602197. response, % at 10 µM. 980 tested, 2% active. S. cerevisiae pHLuorin cytosolic pH; in the data active = response above about 24%
Large screens that a line does not name were inactive (follow-up assays come after a bar, where shown). Rows were chosen to be rich in hits. Some 1.9% of all compounds tested hit in one or more screens of this group.

Cc1cccc(NCCC(=O)c2ccc([N+](=O)[O-])cc2)c1C	V-ATPase pH 95.9 | V-ATPase pH SP inactive
O=C(C1CCCCC1)N1CCC(CO)(Cc2ccccc2Cl)CC1	V-ATPase pH 8.6 (no result: Rce1 inhib) | V-ATPase pH SP inactive
COc1ccc(NC(=O)CN(C)CC(=O)N2CCCCCC2)cc1	none (no result: T cell HTS, CR mimetic SO, Rce1 inhib)
CC(Cc1cccs1)NC(=O)c1cccs1 (stereo unspecified)	none
NS(=O)(=O)c1ccc(CCNC(=O)c2ccc(Cl)c(S(=O)(=O)NCc3ccco3)c2)cc1	none (no result: Rce1 inhib)
Cc1ccc(-c2nnc(Cc3ccc([N+](=O)[O-])cc3)o2)cc1	none
Cc1ccccc1N1CCN(C2=NC(=O)/C(=C/c3cn[nH]c3-c3ccccc3)S2)CC1	V-ATPase pH 8.3 | V-ATPase pH SP inactive
CCOC(=O)C1CCN(C(=O)C2(NC(=O)NC3CCCCC3)CCCCC2)CC1	none
COc1ccc2nc(NC(=O)CSc3nc4ccccc4o3)sc2c1	V-ATPase pH 12 | V-ATPase pH SP inactive
CCOC(=O)N=Nc1c(O)n(CC)c2ccccc12	none | V-ATPase pH SP inactive
COC(=O)[C@]12C[C@H](CC(=O)NCC3CCCCC3)C(=O)N(CCc3ccc(OC)c(OC)c3)C1=C[C@H](COCc1ccccc1)O[C@@H]2C	none (no result: T cell HTS, CR mimetic SO, V-ATPase pH, Rce1 inhib, MIN6 prolif)
CC(=O)c1ccc(NC(=O)CN2CCC(NC(=O)c3ccccc3C)CC2)cc1	V-ATPase pH 8.2 (no result: T cell HTS, CR mimetic SO, Rce1 inhib, MIN6 prolif) | V-ATPase pH SP inactive
CCCCn1c(=O)[nH]c(=O)c2c1nc(-c1ccc(C)c([N+](=O)[O-])c1)n2CC	V-ATPase pH 9.9 | V-ATPase pH SP inactive
O=C(COC(=O)c1cnc(Cl)c(Cl)c1)NCCC1=CCCCC1	V-ATPase pH 65.3 | V-ATPase pH SP inactive
O=C(Nc1ccc(F)cc1)Nc1cc(S(=O)(=O)N2CCOCC2)ccc1N1CCCC1	V-ATPase pH 8.6 | V-ATPase pH SP inactive
O=C(O)CNC(=O)C(c1ccccc1)c1ccccc1	V-ATPase pH 11.4 | V-ATPase pH SP inactive
Cc1ccc2oc(=O)c3cc(C(=O)NCCCN4CCCC(C)C4)sc3c2c1 (stereo unspecified)	none
CCOC(=O)NCc1ccc2[nH]c(C)cc2c1	V-ATPase pH 11 | V-ATPase pH SP inactive
CCOc1ccccc1C(=O)NCC(=O)NNC(=O)c1cccs1	none (no result: Rce1 inhib)
COC(=O)C[C@H]1CC[C@@H]2[C@@H](COc3ccc(NC(=O)C4CCCCC4)cc3C(=O)N2C)O1	none (no result: T cell HTS, CR mimetic SO, V-ATPase pH, Rce1 inhib, MIN6 prolif)
Cc1ccc(NC(=O)CSc2nnc(Cc3ccccc3)c(=O)[nH]2)c(C)c1	V-ATPase pH 10.6 | V-ATPase pH SP inactive
Cc1ncsc1CCOC(=O)c1ccc([N+](=O)[O-])cc1	V-ATPase pH 45 | V-ATPase pH SP inactive
O=C(C(=O)N1CCN(C(=O)c2cccs2)CC1)c1cccc(C(F)(F)F)c1	none (no result: T cell HTS, CR mimetic SO, V-ATPase pH, Rce1 inhib, MIN6 prolif)
Cc1ccc(S(=O)(=O)O/N=C2\CCCc3ccccc32)cc1	V-ATPase pH 12 | V-ATPase pH SP inactive
CCOC(=O)c1cc(C(=O)OCC)c(=O)[nH]c1C	none
CCCC(=O)Nc1ccc(C(=O)Nc2cccc(OC)c2)cc1	V-ATPase pH 9.7 (no result: Rce1 inhib) | V-ATPase pH SP inactive
O=C(NCC(c1ccco1)N1CCCC1)c1sc2cc(F)ccc2c1Cl (stereo unspecified)	V-ATPase pH 8.6 (no result: Rce1 inhib) | V-ATPase pH SP inactive
O=C(NCCc1ccccc1)C(=O)N/N=C/c1ccccc1C(F)(F)F	V-ATPase pH 9.6 | V-ATPase pH SP inactive
N=C1c2ccccc2CN1NC(=O)COc1ccc(Cl)cc1	V-ATPase pH 11.4 | V-ATPase pH SP inactive
CC1CCCC(NC(=O)NC(=O)COC(=O)c2ccc(O)cc2O)C1C (stereo unspecified)	none (no result: Rce1 inhib)
Cc1ccc2nc3nc(NCC4CCCO4)c(C(=O)NC4CCCCC4)cc3c(=O)n2c1 (stereo unspecified)	none (no result: V-ATPase pH, KLK7 zymogen act)
COc1cc(/C=C/c2cccc[n+]2C)ccc1OCC(=O)Nc1cccc(Cl)c1	none
C[C@@H]1CN([C@@H](C)CO)C(=O)c2cc(NS(=O)(=O)c3ccc(F)cc3)ccc2O[C@@H](C)CCCCO[C@H]1CN(C)C(=O)NC1CCCCC1	none (no result: T cell HTS, CR mimetic SO, Rce1 inhib, MIN6 prolif)
N#Cc1c(-c2ccccc2)c(C#N)c2nc3ccccc3n2c1N	V-ATPase pH 9.1 | V-ATPase pH SP inactive
COCCCNC(=O)C[C@H]1C[C@@]2(C(=O)OC)C(=C[C@H](COCc3ccccc3)O[C@@H]2C)N(Cc2ccco2)C1=O	none (no result: T cell HTS, CR mimetic SO, V-ATPase pH, Rce1 inhib, MIN6 prolif)
OCCN(CCO)c1cc2c3ccccc3ccc2c2ccccc12	none (no result: T cell HTS, CR mimetic SO, Rce1 inhib, MIN6 prolif)
NCCCSC1=NCCCN1	none | V-ATPase pH SP inactive
Clc1cccc(CSC2=NCCCN2)c1	none (no result: KLK7 zymogen act) | V-ATPase pH SP inactive
CCn1c(SCC(=O)NC2CCCC2)nnc1-c1c[nH]c2ccccc12	V-ATPase pH 13 | V-ATPase pH SP inactive
CCOC(=O)N=Nc1c(O)n(Cc2ccccc2)c2ccccc12	none | V-ATPase pH SP inactive
COC(=O)c1cc(-c2ccc(Oc3ccccc3)cc2)c(=O)n2c1CCC2	none (no result: T cell HTS, CR mimetic SO, V-ATPase pH, Rce1 inhib, MIN6 prolif)
COc1cccc(/C=c2\s/c(=C/C(=O)c3ccc(C)cc3)[nH]c2=O)c1OC	V-ATPase pH 8.0 | V-ATPase pH SP inactive
CCCC(O)(c1ccc(OC)cc1)C(CN1CCOCC1)c1ccc(Cl)cc1 (stereo unspecified)	V-ATPase pH 11.7 | V-ATPase pH SP inactive
COc1ccc(CSC2=NCCN2)cc1Cl	none
CCC1(c2ccccc2)NC(=O)N(CC(=O)Nc2ccc3c(c2)OCO3)C1=O (stereo unspecified)	none (no result: KLK7 zymogen act)
COc1ccc(CN2C(=O)c3cccnc3C2=O)cc1S(=O)(=O)N(C)Cc1ccco1	none
O=S(=O)(NC1=NCCC1)c1ccc(F)cc1F	V-ATPase pH 9.1 | V-ATPase pH SP inactive
COc1cccc(C(N)=O)c1	V-ATPase pH 11.2 | V-ATPase pH SP inactive
CC(=O)Nc1ccc2nc(CN3CCN(Cc4ccc(F)cc4)C(CCO)C3)ccc2c1 (stereo unspecified)	V-ATPase pH 11.1 | V-ATPase pH SP inactive
Cn1c(N)c(C(=O)c2ccc(F)cc2F)c(=O)n(C)c1=O	V-ATPase pH 8.4 | V-ATPase pH SP inactive
[O-][n+]1ccccc1C(O)CSc1ccccc1 (stereo unspecified)	none (no result: T cell HTS, CR mimetic SO, V-ATPase pH, Rce1 inhib, MIN6 prolif)
CC(CN1CCCCC1)OC(=O)CCc1ccccc1 (stereo unspecified)	V-ATPase pH 9.8 | V-ATPase pH SP inactive
CCOC(=O)Cc1cc(=O)n2[nH]c(-c3ccccc3)c(-c3ccccc3)c2n1	none
COc1ccc(CNS(=O)(=O)c2ccc(C3CNC(=O)C3)cc2)cc1 (stereo unspecified)	V-ATPase pH 11.8 | V-ATPase pH SP inactive
O=C(O)CCCC(=O)N1CCCC1	V-ATPase pH 11.8 | V-ATPase pH SP inactive
Cc1cc(N2CCOCC2)nc2ccc(NC(=O)C3CCCCC3)cc12	none (no result: T cell HTS, CR mimetic SO, V-ATPase pH, Rce1 inhib, MIN6 prolif)
Cc1ccc(S(=O)(=O)NC2=NCN(CCOC(=O)c3ccccc3)CN2)cc1	none
COc1ccccc1C(CC(=O)N1CCCC1)c1ccc2c(c1)OCO2 (stereo unspecified)	V-ATPase pH 6.8 | V-ATPase pH SP inactive
